For one data set, the system named is Salmonella typhimurium. In words: Mutagenicity in Salmonella typhimurium TA100 assessed as increase in number of colonies up to >200 uM by Ames test in presence of S9 fraction. It is filed as toxicity, organism-based. The note with it: salmonella enterica subsp. enterica serovar typhimurium.
Data set [1] concerns Heart. As to the kind of experiment: Cardiotoxicity in Langendorff-perfused Sprague-Dawley rat heart assessed as time duration of cardiac cycle length at 0.001 uM by ECG analysis (reference value: 238.38 +/- 9.23 milliseconds). It is filed as toxicity, tissue-based.
Data set [2] has as its system Mus musculus. As to the kind of experiment: Toxicity in CD-1 mouse assessed as 2-AG level in pawskin at 0.3 mg/kg, ip by LC-MS analysis (reference value: 6.1 +/- 0.3 pmol/g). The note with it: in vivo. It is filed as organism-based. The procedure, abridged: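 Male CD-1 mice received 0.3 mg/kg i.p. in 0.5% DMSO/saline, with formalin (1.25%, 30 µL) injected into the dorsal hind paw. Paw skin or spinal cord was taken at 5 min post-dose. Tissue was homogenized in CHCl3/MeOH/50 mM Tris-HCl (2:1:1) containing d5-2-AG, extracted with chloroform and analysed by LC-MS. n = 4; ANOVA with Bonferroni test.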

In data set [3] the test system is Mus musculus. In words: Antinociceptive activity in ip dosed CD-1 mouse assessed as inhibition of formalin-induced pain response compound administered 10 mins before formalin injection measured during early phase. It is filed as functional. Particulars: CD-1, ip, read-out: MED. The procedure, abridged:
(§1)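 Male CD-1 mice, n = 6 per group, injected with formalin (1.25% in saline, 30 μL) into the dorsal hind paw. Inhibitor (0.1 or 0.3 mg/kg i.p. in 0.5% DMSO/saline) given 10 min before formalin. Where used, AM251 or AM630 (1 mg/kg i.p.) given 10 min before the inhibitor. Time spent lifting, licking, shaking or flinching the injected paw recorded every 5 min over 60 min.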

The test system of data set [4] is Mus musculus. As to the kind of experiment: In vivo inhibition of MAGL in CD-1 mouse assessed as 2-AG level in pawskin at 0.3 mg/kg, ip coadministered with formalin by LC-MS analysis (reference value: 10.8 +/- 1.5 pmol/g). It is filed as functional.
The target in the next data set is Cannabinoid receptor 2 (Homo sapiens, UniProt P34972). As to the kind of experiment: Displacement of [3H]-CP-55940 from human recombinant CB2 receptor expressed in HEK293 cells after 90 mins. It is filed as cell-based. The procedure, abridged:
(§2)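 Membranes from HEK-293 cells stably expressing human CB1 (Bmax 2.9 pmol/mg) or CB2 (Bmax 6.0 pmol/mg) incubated 90 min at 30 °C with [3H]-CP-55,940: 0.4 nM for CB1, 0.53 nM for CB2. Non-specific binding defined with 10 µM WIN 55212-2.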
A general note: In a radioligand displacement assay an active substance lowers the binding of a labelled ligand.

A short description of data set [5]: Apparent permeability from luminal to abluminal side in human endothelial cells cocultured with pericytes at 100 uM after 20 to 60 mins by LC-UV analysis. It is filed as ADME, cell-based, Endothelial cell. The procedure, abridged:
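Human BBB model: endothelial cells derived from hematopoietic stem cells, cocultured 6 days with pericytes. Compound (100 µM in Ringer + Hepes) added luminally together with Lucifer yellow as an integrity marker. Incubated 20, 40 and 60 min at 37 °C; abluminal compound measured by LC-UV. Papp = J/(A·C0).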

The subject of data set [6] is Heart. In words: Cardiotoxicity in Langendorff-perfused Sprague-Dawley rat heart assessed as time duration of action potential at 1 uM by ECG analysis (reference value: 75.65 +/- 0.87 milliseconds). It is filed as toxicity, tissue-based.
Another data set addresses T1, Monoglyceride lipase (Rattus norvegicus, UniProt Q8R431).
T1 sequence (Q8R431 whole entry): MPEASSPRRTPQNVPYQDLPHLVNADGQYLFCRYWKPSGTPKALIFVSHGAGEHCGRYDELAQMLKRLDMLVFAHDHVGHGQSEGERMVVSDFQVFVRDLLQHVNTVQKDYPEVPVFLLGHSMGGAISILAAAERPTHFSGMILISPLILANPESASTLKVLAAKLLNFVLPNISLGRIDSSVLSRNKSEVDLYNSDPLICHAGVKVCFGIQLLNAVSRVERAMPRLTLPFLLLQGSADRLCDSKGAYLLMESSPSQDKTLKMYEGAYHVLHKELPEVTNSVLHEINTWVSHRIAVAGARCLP
As to the kind of experiment: Inhibition of rat MAGL.

In data set [7] the test system is Heart. As to the kind of experiment: Cardiotoxicity in Langendorff-perfused Sprague-Dawley rat heart assessed as heart rate at 1 uM by ECG analysis (reference value: 252.78 +/- 9.28 bpm). It is filed as toxicity, tissue-based.
In data set [8] the test system is Mus musculus. In words: In vivo inhibition of MAGL in CD-1 mouse assessed as 2-AG level in spinal cord at 0.3 mg/kg, ip coadministered with formalin by LC-MS analysis (reference value: 3.8 +/- 0.4 pmol/g). It is filed as functional.
A further data set deals with Cannabinoid receptor 1 (Homo sapiens, UniProt P21554). In words: Displacement of [3H]-CP-55940 from human recombinant CB1 receptor expressed in HEK293 cells after 90 mins. It is filed as cell-based. The procedure, abridged:
as §2

In data set [9] the test system is Heart. As to the kind of experiment: Cardiotoxicity in Langendorff-perfused Sprague-Dawley rat heart assessed as heart rate at 0.001 uM by ECG analysis (reference value: 252.78 +/- 9.28 bpm). It is filed as toxicity, tissue-based.
For data set [10], the system named is Mus musculus. In words: Antinociceptive activity in CD-1 mouse assessed as inhibition of formalin-induced pain response at 0.1 to 0.3 mg/kg, ip dosed 10 mins before formalin injection measured during early phase. It is filed as functional, organism-based. The procedure, abridged:
as §1

Data set [11] concerns Mus musculus. In words: Inhibition of demyelination in experimental autoimmune encephalomyelitis C57BL/6J mouse spinal cord at 3 mg/kg, ip administered post CB2 antagonist/inverse agonist AM630 addition by luxol fast blue staining based microscopic analysis. It is filed as functional, organism-based. The procedure, abridged:
(§3)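 EAE induced in female C57BL/6J mice with MOG35-55, then 3 mg/kg i.p. daily. AM251 or AM630 (1 mg/kg), where used, given 10 min before each dose. Spinal cord white matter stained with Luxol Fast Blue and demyelinated areas assessed by microscopy.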

Data set [12] concerns Mus musculus. In words: Antinociceptive activity in CD-1 mouse assessed as inhibition of formalin-induced late phase pain response at 0.1 to 0.3 mg/kg, ip dosed 10 mins before formalin injection measured every 5 mins for 60 mins in presence of CB1 antagonist/inverse agonist AM251. It is filed as functional, organism-based. The procedure, abridged: as §1
Data set [13] has as its system Mus musculus. As to the kind of experiment: Inhibition of demyelination in experimental autoimmune encephalomyelitis C57BL/6J mouse spinal cord at 3 mg/kg, ip administered post CB1 antagonist/inverse agonist AM251 addition by luxol fast blue staining based microscopic analysis. It is filed as functional, organism-based. The procedure, abridged:
as §3

Data set [14] has as its system Mus musculus. In words: Antinociceptive activity in CD-1 mouse assessed as inhibition of formalin-induced early phase pain response at 0.1 to 0.3 mg/kg, ip dosed 10 mins before formalin injection measured every 5 mins for 60 mins in presence of CB2 antagonist/inverse agonist AM630. It is filed as functional, organism-based. The procedure, abridged:
as §1

The subject of data set [15] is Mus musculus. As to the kind of experiment: Inhibition of demyelination in experimental autoimmune encephalomyelitis C57BL/6J mouse spinal cord at 3 mg/kg, ip by luxol fast blue staining based microscopic analysis. It is filed as functional, organism-based. The procedure, abridged: as §3
Data set [16] concerns Mus musculus. In words: Reduction of disease index score in myelin oligodendrocyte glycoprotein (35 to 55)-induced C57BL/6J mouse experimental autoimmune encephalomyelitis model of multiple sclerosis at 3 mg/kg, ip administered post CB1 antagonist/inverse agonist AM251 addition dosed on day 6 postimmunization up to 21 day postimmunization measured from day 12 postimmunization. It is filed as functional, organism-based. The procedure, abridged:
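Female C57BL/6J mice immunized with MOG35-55 were randomly assigned to groups. They received 3 mg/kg i.p. daily from 6 days post-immunization up to 21±1 d.p.i. AM251 or AM630, 1 mg/kg i.p., was given 10 min before each dose for 14 days. Clinical score was recorded daily and as cumulative score, reported as mean ± SEM. Group sizes were 4–9 mice.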

The values below come from ChEMBL document CHEMBL3785023, “Development and Pharmacological Characterization of Selective Blockers of 2-Arachidonoyl Glycerol Degradation with Efficacy in Rodent Models of Multiple Sclerosis and Pain” (J Med Chem, 2016).

Calls of active or inactive are those of the source. The rule behind the calls is not given here.

The IC50 is the midpoint of a concentration-inhibition curve. By Papp is commonly meant a coefficient for how fast a substance crosses the barrier.

Sequence of Cannabinoid receptor 1 (P21554 whole entry): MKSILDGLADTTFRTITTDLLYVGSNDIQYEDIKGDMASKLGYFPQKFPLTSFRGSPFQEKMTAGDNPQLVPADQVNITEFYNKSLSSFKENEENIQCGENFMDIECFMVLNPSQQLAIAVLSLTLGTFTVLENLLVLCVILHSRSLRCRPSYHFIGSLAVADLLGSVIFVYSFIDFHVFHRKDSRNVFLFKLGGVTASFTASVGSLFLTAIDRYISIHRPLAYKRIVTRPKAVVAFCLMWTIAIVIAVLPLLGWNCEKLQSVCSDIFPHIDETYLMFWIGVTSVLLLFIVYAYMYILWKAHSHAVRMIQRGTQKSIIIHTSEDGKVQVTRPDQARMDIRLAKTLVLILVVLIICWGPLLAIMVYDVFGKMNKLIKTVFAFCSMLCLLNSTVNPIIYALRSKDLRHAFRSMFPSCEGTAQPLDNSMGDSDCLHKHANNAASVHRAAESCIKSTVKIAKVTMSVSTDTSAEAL
Sequence of Cannabinoid receptor 2 (P34972 whole entry): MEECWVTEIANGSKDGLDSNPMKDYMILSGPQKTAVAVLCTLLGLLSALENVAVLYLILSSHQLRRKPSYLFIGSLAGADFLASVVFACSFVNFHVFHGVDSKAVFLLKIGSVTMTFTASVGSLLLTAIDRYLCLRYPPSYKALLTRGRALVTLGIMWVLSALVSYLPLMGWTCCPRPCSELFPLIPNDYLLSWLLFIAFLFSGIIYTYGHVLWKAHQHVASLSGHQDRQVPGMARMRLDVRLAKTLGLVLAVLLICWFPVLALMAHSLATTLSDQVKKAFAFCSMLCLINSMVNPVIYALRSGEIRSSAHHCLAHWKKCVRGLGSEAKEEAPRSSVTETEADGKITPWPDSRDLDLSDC

For `O=C1[C@H](c2ccc(F)cc2)[C@@H](c2ccc3c(c2)OCO3)N1C1CCN(C(=O)n2cncn2)CC1` (racemic) [listing 1 of 2 here], the Activity entry in the data set with Salmonella typhimurium is listed as “Non-toxic”; in the data set on Mus musculus [2], 11 pmol/g; in the data set with Mus musculus [4], 14.1 pmol/g; in the data set with Heart [7], 255.5 bpm; with Mus musculus [8] it was 6.6 pmol/g; with Heart [9] it was 254.38 bpm. In addition, the Time in the data set on Heart [1] is 236.93 ms; in the data set on Heart [6], 76.02 ms. Also, the minimal effective dose in the data set on Mus musculus [3] came out at 0.3 mg/kg. Also, the IC50 at Cannabinoid receptor 2 was more than 10 µM; on Monoglyceride lipase it was 0.25 nM; on Cannabinoid receptor 1, more than 10 µM. Further, in data set [5], the apparent permeability (Papp) at 100 µM is 47 ×10⁻⁶ cm/s.

On to `O=C1[C@H](c2ccc(F)cc2)[C@@H](c2ccc3c(c2)OCO3)N1C1CCN(C(=O)n2cncn2)CC1` (racemic) [listing 2 of 2 here], for which the inhibition entry with Mus musculus [10] and in the data set with Mus musculus [15] was “Active” in each case. In addition, the inhibition entry in the data set with Mus musculus [11], in the data set with Mus musculus [12], with Mus musculus [13] and with Mus musculus [14] was “inactive” in each case. Besides, the outcome in the data set on Mus musculus [16] was inactive.
